Data set [1] concerns the target T1, Integrin alpha-V/beta-3 (Homo sapiens, UniProt P05106+P06756). Description: Binding affinity to integrin alphaVbeta3 receptor in human MSR3 cell membranes incubated for 2 hrs by Tr-NOESY NMR spectroscopy.
Data set [2] concerns the target T1, Integrin alpha-V/beta-3. The data set is described as follows: Binding affinity to integrin alphaVbeta3 receptor in human MSR3 cell membranes assessed as change in STD spectra incubated for 2 hrs by NMR spectroscopy relative to untreated control. The method in brief: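 Saturation transfer difference NMR used ligand at 1 mM with native membranes prepared from MSR3 melanoma cells (75-125 x10^6 cells). These cells express high αvβ3, as checked by FACS. Ligand protons nearest the receptor were identified from transferred saturation.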

For data set [3], the target named is T1, Integrin alpha-V/beta-3. The data set is described as follows: Allosteric activation of integrin alphaVbeta3 receptor in human MSR3 […] assessed as increase in anti-beta3 LIBS integrin antibody AP5 binding at 500 uM incubated for 90 mins by flow cytometry. In kind it is cell-based. The settings on record: 1.5 h.
Data set [4] concerns the target T1, Integrin alpha-V/beta-3. Description: Allosteric activation of integrin alphaVbeta3 receptor in human MSR3 […] assessed as increase in monoclonal antibody LM609 binding at 500 uM incubated for 90 mins by flow cytometry. In kind it is cell-based. To be noted: 1.5 h.
Data set [5] has as its target T1, Integrin alpha-V/beta-3. Description: Binding affinity to human integrin alphaVbeta3 receptor using acetyl-CisoDGRCGVRSSSRTPSDKY-bio probe and streptavidin-peroxidase conjugate incubated for 3 hrs by competitive binding assay. In kind it is protein-complex assay. The method in brief:
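Ki reported with its standard error from several independent experiments, each run in duplicate. Groups were compared by one-way ANOVA with Dunnett's post-test.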

The target of data set [6] is T1, Integrin alpha-V/beta-3. Description: Allosteric activation of integrin alphaVbeta3 receptor in human MSR3 […] assessed as increase in anti-beta3 LIBS integrin antibody AP5 binding at 5 uM incubated for 90 mins by flow cytometry. The settings on record: 1.5 h. In kind it is cell-based.
Data set [7] deals with T1, Integrin alpha-V/beta-3. The data set is described as follows: Binding affinity to integrin alphaVbeta3 receptor in EDTA pre-treated human MSR3 cell membranes incubated for 2 hrs by Tr-NOESY NMR spectroscopy. In short, it runs like this:
(§1)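 Ligand (1 mM) NMR-observed with native membranes prepared from human melanoma MSR3 cells (75-125 x10^6 cells), whose high αvβ3 expression was confirmed by FACS. Line 1 used saturation transfer difference (STD) to map the ligand protons closest to the receptor. Line 2 used transferred NOE, comparing NOEs with and without membranes.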

Data set [8] has as its target T1, Integrin alpha-V/beta-3. The data set is described as follows: Binding affinity to integrin alphaVbeta3 receptor in EDTA pre-treated human MSR3 cell membranes incubated for 2 hrs by NMR spectroscopy. In short, it runs like this: as §1

Molecules are shown by their SMILES. Calls of active or inactive are those of the source. The rule behind the calls is not given here. Numbered stars: 1 amine (or outer) side, 2 acyl side, 3 side chain; on linkers, the order of the positions; unused ones are H or OH. Bridge positions count the residues as written; N and C are the ends. Square brackets hold non-standard residues; d marks the D form. Peptide text beside a SMILES is read from it. * marks the point of attachment. X2 = O=C(O)CN1CCN(CC(=O)O)CCN(CC(=O)NCCN2C(=O)CC(*)C2=O)CC1; X1 = NC(=O)[C@H]1CC[C@H](CN2C(=O)CC(*)C2=O)CC1; Succinimide(1-Et,3-yl) = CCN1C(=O)CC(*)C1=O; βAsp = O=C(O)[C@H](CC(=O)[*:2])N[*:1] A value given as a limit tells only on which side of the number the result lay.

Consider `N=C(N)NCCC[C@@H]1NC(=O)CNC(=O)[C@H](CC(=O)O)NC(=O)[C@@H](N)CSSC[C@@H](C(=O)O)NC1=O` (H-CDGRC-OH; disulfide 1-5), for which the outcome at Integrin alpha-V/beta-3 [1] and at Integrin alpha-V/beta-3 [2] was inactive.
For the compound `N=C(N)NCCC[C@@H]1NC(=O)CNC(=O)C[C@@H](C(=O)O)NC(=O)CNC(=O)[C@H](CS)NC(c2ccccc2)C(=O)NC1=O` (stereo not given in full), the Activity entry on Integrin alpha-V/beta-3 [3] was “Not Active”.
`N=C(N)NCCC[C@@H]1NC(=O)CNC(=O)C[C@@H](C(=O)O)NC(=O)[C@H](CS)NC(=O)CNC1=O` (GRGCD-OH; lactam N-5): on Integrin alpha-V/beta-3 [3], the Activity result is recorded as “Not Active”.
Regarding `N=C(N)NCCC[C@@H]1NC(=O)CNC(=O)C[C@@H](C(=O)O)NC(=O)CNC(=O)[C@H](CS)NC(=O)CNC1=O` (GRGCGD-OH; lactam N-6), the Activity entry at Integrin alpha-V/beta-3 [4] and on Integrin alpha-V/beta-3 [3] was “Not Active” throughout.
At Integrin alpha-V/beta-3 [5], `CCN1C(=O)CC(SC[C@@H]2NC(=O)CNC(=O)[C@H](CCCNC(=N)N)NC(=O)CNC(=O)C[C@@H](C(=O)O)NC(=O)CNC2=O)C1=O` (stereo not given in full) (GRGC(Succinimide(1-Et,3-yl))GD-OH; lactam N-6) had an inhibitory constant (Ki) of 26.5 nM. The Activity on Integrin alpha-V/beta-3 [1] was above 50%; at Integrin alpha-V/beta-3 [6], “Not Active”; at Integrin alpha-V/beta-3 [2], above 50%; on Integrin alpha-V/beta-3 [3], “Not Active”.
Regarding `N=C(N)NCCC[C@@H]1NC(=O)[C@H](CS)NC(=O)[C@@H](Cc2ccccc2)NC(=O)[C@H](CC(=O)O)NC(=O)CNC1=O` (cyclo(RGD[dF]C)), on Integrin alpha-V/beta-3 [5], the inhibition constant Ki is 6.3 nM.
In the case of `N=C(N)NCCC[C@@H]1NC(=O)CNC(=O)C[C@@H](C(=O)O)NC(=O)[C@@H](N)CSSC[C@@H](C(=O)O)NC1=O` (H-C[βAsp]GRC-OH; disulfide 1-5), the Activity entry on Integrin alpha-V/beta-3 [3] is on record as “Not Active”.
`N=C(N)NCCC[C@@H]1NC(=O)CNC(=O)C[C@@H](C(=O)O)NC(=O)CNC(=O)[C@H](CSC2CC(=O)N(CCNC(=O)CN3CCN(CC(=O)O)CCN(CC(=O)O)CC3)C2=O)NC(=O)CNC1=O` (stereo not given in full) (GRGC(X2)GD-OH; lactam N-6): the Ki on Integrin alpha-V/beta-3 [5] came to 21.6 nM. Besides, the Activity result on Integrin alpha-V/beta-3 [6] and at Integrin alpha-V/beta-3 [3] was “Not Active” in each case.
Turning to `N=C(N)NCCC[C@@H]1NC(=O)CNC(=O)C[C@@H](C(=O)O)NC(=O)[C@H](CS)NCC(=O)NC(=O)C(c2ccccc2)NC1=O` (stereo not given in full), on Integrin alpha-V/beta-3 [3], the Activity entry is “Not Active”.
The same measure, in the same setting: as for `N=C(N)NCCC[C@@H]1NC(=O)CNC(=O)C[C@@H](C(=O)O)NC(=O)[C@H](CS)NC(=O)CNC(=O)CNC1=O` (GRGGCD-OH; lactam N-6), the entry is “Not Active”.
Compound `N=C(N)NCCC[C@@H]1NC(=O)CNC(=O)C[C@@H](C(=O)O)NC(=O)CNC(=O)[C@H](CSC2CC(=O)N(C[C@H]3CC[C@H](C(N)=O)CC3)C2=O)NC(=O)CNC1=O` (stereo not given in full) (GRGC(X1)GD-OH; lactam N-6) registered a Ki on Integrin alpha-V/beta-3 [5] of 19.9 nM. For the same compound, the result on Integrin alpha-V/beta-3 [7] and at Integrin alpha-V/beta-3 [8] was inactive. Also, the Activity at Integrin alpha-V/beta-3 [1] was above 50%; at Integrin alpha-V/beta-3 [6], “Not Active”; at Integrin alpha-V/beta-3 [2], above 50%; at Integrin alpha-V/beta-3 [3], “Not Active”.

The Ki is a dissociation constant, usually derived from enzyme kinetics or from competition with a known ligand.
